# Test results: the RNAGym collection of RNA variant scans (doi:10.1101/gad.245936.114)
# Variants at the floor of the assay were thinned out.
# B1: tRNA (parent)
# chain: CUCUCGGUAGCCAAGUUGGUUUAAGGCGCAAGACUUUAAUUUAUCACUACGAAAUCUUGAGAUCGGGCGUUCGACUCGCCCCCGGGAGAUUUUUUCCUCGAGCAA
# Variants of: B1
# Assay: nonsense suppression (GFP-seq) (ratio to wild type); higher = more function; SUP4oc tRNA, yeast GFP reporter sort-seq
# Summary of the method: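 Nonsense suppression (GFPSEQ) is the median GFP/RFP ratio of each sorting bin, weighted by the variant's estimated share of cells in that bin and expressed relative to the unmutated parent tRNA. Yeast strains carried genome-integrated variants of an ochre-suppressor tRNA from a library with ~3% random mutations, plus a galactose-driven GFP ochre reporter and RFP, and were grown in raffinose/galactose medium containing 80 mg/L adenine. Cells were sorted into GFP/RFP bins, each bin was Illumina-sequenced (phred ≥30), and variants were kept only with ≥100 reads and ≥30 cells.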
row,Variant,nonsense suppression
1,G28A A60G,1.07
2,A24U U35A,≤ 0.026
3,G28U U76A,≤ 0.026
4,G25C C27G,≤ 0.026
5,G28A A33G,0.161
6,G28A A33U,0.0279
7,A30C A60U U63A G69C,≤ 0.026
8,G28A G66A,0.152
9,A24U C80U,0.192
10,G26C G78U C82A,≤ 0.026
11,A24G C75A,0.24
12,A24G C75U,0.185
13,G25C A54U,0.0708
14,C27A U35C G66C G88C,≤ 0.026
15,G28C U63C,0.114
16,G28C U63A,0.225
17,G25A A30C,≤ 0.026
18,G25U G61A C82G G88U,≤ 0.026
19,G25U U63C C79A,≤ 0.026
20,C29U G32U U57A A62G U63C G69C,≤ 0.026
21,A30C A54U A60G A74U,≤ 0.026

row,Variant,nonsense suppression
1,G25C A89U,≤ 0.026
2,A24U G84A,0.0448
3,A24U G84C,0.107
4,C29U U35C U58G C64U G66C,≤ 0.026
5,G28C C34U,≤ 0.026
6,C27G A74C G86A,≤ 0.026
7,G26C C29U G67U,≤ 0.026
8,C27U A54C,0.0314
9,C27U A54U,0.104
10,C29G,≤ 0.026
11,C29A,0.113
12,C29U,1.07
13,A24U A30U,0.0403
14,A24U A30G,0.148
15,A24U G85U,0.0597
16,A24U G85A,0.327
17,A24U G85C,≤ 0.026
18,G25C C34A A87G,≤ 0.026
19,A24U A30C C83A,≤ 0.026
20,C27G C77G,≤ 0.026
21,G26C C34U G61A C82A G85C G86A,≤ 0.026

row,Variant,nonsense suppression
1,C27U A31C G61C,≤ 0.026
2,G25A G61A G84C,≤ 0.026
3,C27G U57C U58G G66A C68G,≤ 0.026
4,C29U C72U,0.101
5,G28U A60C,0.669
6,C27U A30U G85C,≤ 0.026
7,C29U G59C,0.0272
8,G25A G32U U71G,≤ 0.026
9,C27U C80U,0.0446
10,G28A G78C,0.0938
11,G28U C34A A87U,≤ 0.026
12,G25C C75A,0.826
13,G25U A54U G78C,≤ 0.026
14,C29U G67C,≤ 0.026
15,C29U U71C,0.0323
16,G25C A30U,0.0299
17,C29A A54U C56U G66C,≤ 0.026
18,G26C U57A G73A,≤ 0.026
19,C29U U35C,0.0545
20,G28A G84A,≤ 0.026
21,G26U C34U,≤ 0.026

row,Variant,nonsense suppression
1,C27A A87U,≤ 0.026
2,G26A G65A G86A,≤ 0.026
3,G28C U71C,0.112
4,G26A A31C,≤ 0.026
5,G28A C34G G59A,≤ 0.026
6,A24G G59A,≤ 0.026
7,A24G G59C,≤ 0.026
8,C27G C79A,≤ 0.026
9,G25C A30G A33U,≤ 0.026
10,G25A C29A G84C,0.027
11,G28U C79U,≤ 0.026
12,C27U G32C,≤ 0.026
13,G25C,0.185
14,C27G A31G A54U U70C G84A,≤ 0.026
15,A24G A31G,0.0322
16,C29U C82U,0.224
17,C27U U55C C56A G88U,≤ 0.026
18,G25U A60G G61A,≤ 0.026
19,C29U G61A,0.83
20,C29U G61U,0.754
21,C29U G61C,0.0261
